High-throughput results as filed in PubChem.
KCNQ1 act – potentiates or activates the human KCNQ1 potassium channel; B-score at 10 µM; actives 0.35% (n = 310,000); CHO-K1 KCNQ1, thallium flux FluxOR fluorescence; active compounds read high; P51787;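 active = fluorescence ratio B-score, a plate-corrected score, at least three library SD, with initial intensity B-score within 5 SD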
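Assay system: CHO-K1 cells stably expressing KCNQ1; Medium: assay buffer with matched DMSO; Also added: K+/Tl+ depolarizing stimulus; Dosing: single dose; Timing: dye 90 min, compound 20 min, room temperature; Measured by: kinetic FluxOR thallium fluorescence, 10-s 1-Hz baseline, 110-s post-stimulus read; Read-out: peak-minus-minimum fluorescence over initial fluorescence, negative-control normalized, B-scored.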
hERG protect – hERG (human) protection from proarrhythmic block; Q12809; CHO-hERG, FluxOR thallium flux, dofetilide IC70 present; activation (rescue from dofetilide block), less the hit threshold, % at 10 µM; actives 0.51% (n = 310,000);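 active = activation above the mean of controls blocked by dofetilide plus 5 SD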;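 note: thallium influx through hERG after potassium depolarization seen as dye fluorescence rise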
KCNK3 block – human KCNK3 channel inhibition, primary screen; O14649; CHO-KCNK3 thallium flux, FluxOR fluorescence; active compounds read low; B-score at 10 µM; actives 0.84% (n = 340,000); AID 602410;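 active = B-score under library mean minus 4 SD, starting fluorescence ratio at most library mean plus 5 SD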;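 note: more negative B-score means stronger inhibition of thallium flux through KCNK3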
Target sequence (O14649 whole entry, looked up): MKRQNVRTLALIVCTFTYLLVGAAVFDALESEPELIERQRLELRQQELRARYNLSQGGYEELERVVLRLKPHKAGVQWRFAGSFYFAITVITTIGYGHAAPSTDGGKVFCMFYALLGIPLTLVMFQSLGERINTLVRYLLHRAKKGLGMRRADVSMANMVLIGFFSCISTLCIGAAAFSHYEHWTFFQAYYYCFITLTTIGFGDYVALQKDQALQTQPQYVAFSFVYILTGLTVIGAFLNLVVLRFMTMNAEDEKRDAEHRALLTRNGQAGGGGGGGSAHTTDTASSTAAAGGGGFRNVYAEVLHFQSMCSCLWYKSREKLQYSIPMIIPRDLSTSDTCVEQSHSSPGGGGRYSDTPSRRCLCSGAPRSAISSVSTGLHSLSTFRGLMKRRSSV
KCNQ1 inh – inhibitors of human KCNQ1 potassium channel | B-score at 10 µM | actives 1.3% (n = 310,000) | AID 2642 | P51787 | CHO-K1 KCNQ1, FluxOR thallium flux fluorescence; active compounds read high;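 active = compounds whose thallium flux B-score, printed positive for inhibition, exceeds three library SD while starting fluorescence stays within three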;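 note: channel opened by potassium depolarization with thallium stimulus after 20 min compound exposure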
KCNK9 block – inhibitors of human KCNK9 two-pore domain potassium channel. Q9NPC2. HEK293 KCNK9, FluxOR thallium flux fluorescence; active compounds read low. actives 1.2% (n = 310,000). B-score at 10 µM. AID 488922;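 active = ratio B-score over 3 SD below the library mean, with starting fluorescence within 5 SD of its mean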;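 note: negative B-score means less thallium flux so channel inhibition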
Large screens that a line does not name were inactive. This is a sample that favours compounds with a hit; in the whole collection about 3.1% have one here.

CCOC(=O)c1cc(=O)n2nc(-c3ccc(C)cc3)nc2s1	KCNQ1 inh 7
Cc1ccc(S(=O)(=O)N2CCCC2CNC(=O)c2ccc(F)c(F)c2)cc1 (stereo not drawn)	none
Cc1cc(OCC(=O)Nc2ccncc2)ccc1Cl	none
CCN1C(=O)[C@H]2[C@@H](c3ccc(-c4ccc(OC)cc4)cc3)N3CCCC[C@@]3(C(=O)OC)[C@H]2C1=O	none
O=c1[nH]cc(-c2ccccc2)c(=O)[nH]1	KCNQ1 act 12
CCc1noc(C)c1C(=O)N1CCN(S(=O)(=O)c2c(C)c(C)cc(C)c2C)CC1	none
N[C@@H](Cc1cc(I)c(Oc2ccc(O)c(I)c2)c(I)c1)C(=O)O	none
C=CCc1ccc(OCCCCN2CC(C)OC(C)C2)c(OC)c1 (stereo not drawn)	hERG protect 4.9
CCCCCc1ccc(OCCCC[n+]2ccc(C)cc2)c(CCCCC)c1	KCNQ1 inh 11, KCNK9 block -7.18
O=C(NCCc1ccc(Cl)cc1)c1cc(S(=O)(=O)N2CCCCC2)c[nH]1	none
Cc1ccc2nc(C)cc(C(=O)N3CCCC(CO)(Cc4ccccc4C)C3)c2c1 (stereo not drawn)	none
CC(C(=O)N(C)c1ccccc1)N1CCN(C(=O)c2ccccc2)CC1 (stereo not drawn)	none
COCCNC(=O)c1cc(-c2ccccc2)nn1CC1CC(c2cccc([N+](=O)[O-])c2)=NO1 (stereo not drawn)	none
Fc1ccc(Br)cc1C1C=C(c2ccc(Br)cc2)Nc2ncnn21 (stereo not drawn)	KCNK3 block -12.4
Cc1ccc(NC(=O)C2C3CCCC2C3c2ccccc2)cc1 (stereo not drawn)	none
O=C(COc1ccc([N+](=O)[O-])cc1)N/N=C/c1cc([N+](=O)[O-])ccc1N1CCOCC1	none
Cc1ccc(C)c(-c2nnc(NC(=O)Cc3ccccc3)o2)c1	none
Cn1nnnc1SCC(=O)NC1CCCc2ccccc21 (stereo not drawn)	hERG protect 6.3
COc1ccc(C(=O)C2CCCN(Cc3c(F)ccc(F)c3F)C2)c(OC)c1 (stereo not drawn)	none
Cc1ccc(C2=CC(c3ccccc3)n3ncnc3N2)cc1 (stereo not drawn)	none
Cc1ccsc1/C=N/NC(=O)C(N)=O	hERG protect 4.7
Cc1c(C)c2ccc(OCC(=O)Nc3ccccc3C(N)=O)cc2oc1=O	none
O=C(NCC1CCCO1)C1CCCN(S(=O)(=O)c2cc(Cl)ccc2Cl)C1 (stereo not drawn)	none
Cc1c(C(=O)N2CCN(c3ccccc3)CC2)oc2c(Cl)cccc12	KCNK3 block -9.9 (no result: KCNQ1 act, hERG protect, KCNQ1 inh, KCNK9 block)
CCOc1ccc(OCCNC(=O)c2cc(C3CC3)nc3c2cnn3C(C)C)cc1	KCNK3 block -8.9 (no result: KCNQ1 act, hERG protect, KCNQ1 inh, KCNK9 block)
C=CCn1c2ccccc2c(=O)c2cc(C#Cc3ccsc3)ccc21	hERG protect 8.9 (no result: KCNK3 block)
CCC(CC)C(=O)OCC(=O)Nc1cccc(S(=O)(=O)N(C)c2ccccc2)c1	KCNK9 block -7.2
Cc1ccc(-c2nc3ccc(Cl)cc3c(=O)n2O)cc1	KCNQ1 act 63, hERG protect 56.0
COc1ccc(C(CC(=O)Nc2ccc(F)cc2)c2ccccc2)cc1 (stereo not drawn)	none
Cc1ccc(S(=O)(=O)N2CCCCC2)cc1NC(=O)c1cc2ccccc2o1	KCNK3 block -9.02 (no result: KCNQ1 act, hERG protect, KCNQ1 inh, KCNK9 block)
COc1ccccc1-c1cn[nH]c1-c1ccc(OCc2ccc(F)cc2)cc1O	KCNQ1 inh 6
O=C1c2ccccc2CCCC12N=NCC2c1cccc2ccccc12 (stereo not drawn)	KCNK9 block -7.6
N#Cc1ccccc1NS(=O)(=O)c1cc2c3c(c1)CCC(=O)N3CCC2	KCNQ1 act 8
COC(=O)CC(NS(=O)(=O)c1cccs1)c1ccc2c(c1)OCO2 (stereo not drawn)	none
Cc1c(C(=O)N2CCc3ccccc3C2)oc2ccc(S(=O)(=O)N3CCCCCC3)cc12	KCNK9 block -6.76
O=c1c(O)c(-c2cccs2)oc2ccc(Cl)cc12	KCNQ1 act 72, hERG protect 34.8
CCN1CCN(C(=S)NC(=O)c2cccs2)CC1	none
CC(C)c1ccc(CC(C)C2C3=C(CCCC3=O)OC3=C2C(=O)CCC3)cc1 (stereo not drawn)	KCNQ1 inh 7
Cc1ccc2nc(-c3ccncc3)cc(-c3ccccc3)c2c1	none
C[C@H](CO)N1C[C@H](C)[C@@H](CN(C)Cc2ccncc2)Oc2c(cccc2N(C)C)C1=O	none (no result: KCNQ1 act, hERG protect, KCNQ1 inh, KCNK9 block)
O=C(c1ccc2nc(Cc3ccccc3F)oc2c1)N1CC[C@H](O)C1	none
CC(Sc1nc2sc3c(c2c(=O)n1-c1ccccc1)CCCC3)C(=O)O (stereo not drawn)	none
CCN=C1SC(C(=O)Nc2cccc(Br)c2)CC(=O)N1CC (stereo not drawn)	KCNK9 block -7.09
O=S(=O)(C/C(=C/CO)S(=O)(=O)c1ccccc1)c1ccccc1	KCNQ1 inh 6
NC(=O)CCS(=O)(=O)c1ccc(Cl)cc1	hERG protect 6.4
CCc1nnc(SCC(=O)Nc2ccccc2)nc1CC	hERG protect 4.9
O=C(c1nc2n(n1)C(c1ccc(Cl)cc1)C=C(c1ccccc1)N2)N1CCOCC1 (stereo not drawn)	KCNK9 block -6.84
O=C(Nc1cc(Oc2ccccc2)cc([N+](=O)[O-])c1)C12CC3CC(C1)CC(n1cnc(Cl)n1)(C3)C2	KCNQ1 inh 12
Cc1cc(NCc2ccccn2)n2nc(C)c(-c3ccccc3)c2n1	KCNQ1 inh 6
COC(=O)c1ccccc1NC(=S)N(Cc1ccc2c(c1)OCO2)Cc1cc2ccc(C)cc2[nH]c1=O	KCNQ1 inh 6
O=C(COC(=O)/C=C/c1ccc(F)cc1)NCc1ccco1	hERG protect 39.0
COCCOc1ccc(C(F)(F)F)cc1NC(=O)c1ccc(C(F)(F)F)cc1	none
CCN(CC)S(=O)(=O)c1ccc(N2CCN(CCOc3ccc(OC)cc3)CC2)nc1	none
O=C(COC(=O)/C=C/c1ccc([N+](=O)[O-])cc1)NCc1ccco1	none
Cn1/c(=N\NC(=O)c2ccccc2Cl)sc2ccccc21	none
CCCOC(=O)c1ccc(NC(=O)c2ccccc2OC)cc1	KCNK9 block -7.5
CCCc1ccc(S(=O)(=O)N(C)S(=O)(=O)c2ccc(F)cc2)cc1	KCNK9 block -6.66
COc1ccc(N2C3=C(CC4=C2CCCC4=O)C(=O)CCC3)cc1	KCNK9 block -6.63
Cc1c(C(=O)N2CCN(c3ccccn3)CC2)sc2ncnc(N3CCN(c4ccccc4)CC3)c12	none
CN(C)c1ccc(N2[C@@H](CC(=O)O)c3cc(C(F)(F)F)ccc3S2(=O)=O)cc1	none
FC(F)(F)c1cc(-c2cccs2)nc2cc(-c3cccs3)nn12	KCNQ1 inh 6
O=C(Oc1ccc2ccccc2c1Cl)N1CCCC1	none
O=C1CCCN1c1ccc(S(=O)(=O)NCCOc2ccccc2)cc1	none
COc1ccc(-n2c(C)cc(C(=O)CCl)c2C)cc1	KCNQ1 act 8
Cc1ccc(C2Nc3ccccc3-c3nc4ccccc4n32)o1 (stereo not drawn)	none
COC(=O)c1ccc(NC(=S)NC(=O)c2cc(-c3ccccc3)nc3ccccc23)cc1	KCNQ1 act 29, hERG protect 6.2
CCOc1ccc2nc(N3C(=O)/C(=C/c4ccc(Cl)cc4)NC3=S)sc2c1	KCNQ1 act 26
